Columns and labels:
[1] = target: T1, Amine oxidase [flavin-containing] A (Homo sapiens, UniProt P21397); test: Inhibition of human recombinant MAOA expressed in insect cells using kynuramine substrate after 60 mins
T1 sequence (P21397 whole entry): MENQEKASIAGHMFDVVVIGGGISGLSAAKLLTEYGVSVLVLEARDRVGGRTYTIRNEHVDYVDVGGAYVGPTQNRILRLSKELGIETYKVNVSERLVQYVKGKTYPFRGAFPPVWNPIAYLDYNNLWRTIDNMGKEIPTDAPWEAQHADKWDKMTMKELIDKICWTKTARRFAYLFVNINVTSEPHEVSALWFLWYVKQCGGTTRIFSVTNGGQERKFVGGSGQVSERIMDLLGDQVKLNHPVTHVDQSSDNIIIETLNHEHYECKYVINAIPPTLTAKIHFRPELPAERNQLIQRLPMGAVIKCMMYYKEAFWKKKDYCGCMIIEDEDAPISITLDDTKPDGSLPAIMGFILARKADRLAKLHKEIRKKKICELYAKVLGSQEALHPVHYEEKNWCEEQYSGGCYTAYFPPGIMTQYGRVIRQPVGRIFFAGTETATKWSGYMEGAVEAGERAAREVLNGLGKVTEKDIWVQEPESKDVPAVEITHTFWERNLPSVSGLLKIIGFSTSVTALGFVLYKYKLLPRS

[2] = target: T1, Amine oxidase [flavin-containing] A; test: Inhibition of human recombinant MAOA expressed in insect cells assessed as oxidation of kynuramine substrate measured after additional substrate added after 90 mins incubation; details: 1.5 h
[3] = target: T2, Amine oxidase [flavin-containing] B (Homo sapiens, UniProt P27338); test: Inhibition of human recombinant MAOB expressed in insect cells using benzylamine hydrochloride as substrate after 30 mins
T2 sequence (P27338 whole entry): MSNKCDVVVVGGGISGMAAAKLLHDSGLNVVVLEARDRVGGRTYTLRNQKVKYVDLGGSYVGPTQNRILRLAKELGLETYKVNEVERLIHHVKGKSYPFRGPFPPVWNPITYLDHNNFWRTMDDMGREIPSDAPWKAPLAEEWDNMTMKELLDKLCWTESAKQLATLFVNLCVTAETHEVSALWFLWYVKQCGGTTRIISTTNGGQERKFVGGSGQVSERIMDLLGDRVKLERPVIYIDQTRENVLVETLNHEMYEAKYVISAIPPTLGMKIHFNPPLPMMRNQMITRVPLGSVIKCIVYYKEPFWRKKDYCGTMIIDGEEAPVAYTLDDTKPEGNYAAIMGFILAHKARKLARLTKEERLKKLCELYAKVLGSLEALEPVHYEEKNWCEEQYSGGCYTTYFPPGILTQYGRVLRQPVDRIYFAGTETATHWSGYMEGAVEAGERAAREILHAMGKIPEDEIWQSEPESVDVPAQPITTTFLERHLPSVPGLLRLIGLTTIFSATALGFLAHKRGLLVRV
Summary of the method: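 Human recombinant MAO-B (0.01 mg/mL) in 0.1 M isotonic phosphate buffer pH 7.4, inhibitor 0–7000 µM, benzylamine 1000 µM final, 30 min at 37 °C. Stopped with perchloric acid; benzaldehyde measured by reverse-phase HPLC with UV 254 nm. IC50 from sigmoidal log dose–response fit; triplicate, mean ± SD.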

[4] = species: Homo sapiens; test: Selectivity index, ratio of IC50 for human recombinant MAOB to IC50 for human recombinant MAOA
Summary of the method: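 MAO-A (0.005 mg/mL; 150 μM kynuramine, 60 min, 37 °C, […]) and MAO-B (0.01 mg/mL; 1000 μM benzylamine, 30 min, 37 °C, perchloric acid stop, benzaldehyde by HPLC-UV at 254 nm) in isotonic 0.1 M phosphate pH 7.4. Inhibitor 0–7000 μM. IC50s from sigmoidal log curves in triplicate. SI = MAO-B IC50 / MAO-A IC50.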

[5] = target: T1, Amine oxidase [flavin-containing] A; test: Inhibition of human recombinant MAOA expressed in insect cells assessed as oxidation of kynuramine substrate at 2 mM measured after additional enzyme added after 120 mins incubation; details: 2 h, 2000 µM
Summary of the method: (§1)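 Recombinant human MAO-A incubated with kynuramine, with or without inhibitor. Product formation followed over time. A second equivalent of substrate (150 µM kynuramine) added at 90 min and fresh enzyme added at 120 min.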

[6] = target: T1, Amine oxidase [flavin-containing] A; test: Inhibition of human recombinant MAOA expressed in insect cells assessed as oxidation of kynuramine substrate at 2 mM measured after additional substrate added after 90 mins incubation; details: 1.5 h; summary of the method: as §1
[7] = target: T1, Amine oxidase [flavin-containing] A; test: Competitive inhibition of human recombinant MAO-A assessed as dissociation constant for enzyme-inhibitor-substrate complex by Lineweaver-Burk plot analysis
Summary of the method: (§2)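 Human recombinant MAO-A (0.005 mg/mL) in 0.1 M sodium phosphate pH 7.4 made isotonic with NaCl, 37 °C, 30 min. Initial oxidation rates at four kynuramine levels (50–150 µM) without or with four inhibitor concentrations (range per compound, 5–1000 µM). Ki from Lineweaver–Burk plots and replots by linear regression; triplicate.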

[8] = target: T1, Amine oxidase [flavin-containing] A; test: Competitive inhibition of human recombinant MAO-A assessed as dissociation constant for enzyme-inhibitor complex by Lineweaver-Burk plot analysis; summary of the method: as §2
[9] = target: T1, Amine oxidase [flavin-containing] A; test: Inhibition of human recombinant MAOA expressed in insect cells assessed as oxidation of kynuramine substrate at 6 mM measured after additional substrate added after 90 mins incubation; details: 1.5 h; summary of the method: as §1
[10] = target: T1, Amine oxidase [flavin-containing] A; test: Inhibition of human recombinant MAOA expressed in insect cells assessed as oxidation of kynuramine substrate at 6 mM measured after additional enzyme added after 120 mins incubation; details: 2 h, 6000 µM; summary of the method: as §1
[11] = target: T1, Amine oxidase [flavin-containing] A; test: Mixed noncompetitive inhibition of human recombinant MAO-A assessed as dissociation constant for enzyme-inhibitor complex by Lineweaver-Burk plot analysis; summary of the method: as §2
[12] = target: T1, Amine oxidase [flavin-containing] A; test: Mixed noncompetitive inhibition of human recombinant MAO-A assessed as dissociation constant for enzyme-inhibitor-substrate complex by Lineweaver-Burk plot analysis; summary of the method: as §2

Row | SMILES | IC50 [1] [µM] | inhibition (INH) [2] | IC50 [3] [µM] | Ratio IC50 [4] | inhibition (INH) [5] | inhibition (INH) [6] | Ki [7] [µM] | Ki [8] [µM] | inhibition (INH) [9] | inhibition (INH) [10] | Ki [11] [µM] | Ki [12] [µM]
1 | C1=CCN(CCCc2ccccc2)CC1 | 86.1 | Not Active | 812 | 9.4 |  |  |  |  |  |  |  | 
2 | COc1ccc(CCN2CC=CCC2)cc1 | 12 | Not Active | 96.1 | 8 |  |  |  |  |  |  |  | 
3 | C1=CCN(Cc2ccccc2)CC1 | 157 | Not Active | 6540 | 41.6 |  |  |  |  |  |  |  | 
4 | c1ccc(CCN2CCCCC2)cc1 [1-PHENETHYLPIPERIDINE] | 757 |  | 762 | 1 | Active | Active | 3680 | 121 |  |  |  | 
5 | CC1=CCN(CCc2ccccc2)CC1 | 623 |  | 1250 | 2 |  |  |  |  | Active | Active | 408 | 2590
6 | Clc1ccc(CCN2CC=CCC2)c(Cl)c1 | 6.1 | Not Active | 67.2 | 11.1 |  |  |  |  |  |  |  | 

Reference: ChEMBL document CHEMBL1938394, “Time-dependent slowly-reversible inhibition of monoamine oxidase A by N-substituted 1,2,3,6-tetrahydropyridines” (Bioorg Med Chem, 2011)
